TCR-CD3 inh – inhibitors of human TCR-CD3 interaction, primary screen, biochemical, fluorescence, TAMRA-labeled TCR probe; T-cell receptor (TCR); inhibition, % at 9.4 µM; 360,000 tested, 0.37% active; in the data active = inhibition above about 19%;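 also: recombinant mutant TCR 2C K166C tagged with TAMRA read by polarization; 0% = receptor in buffer alone and 100% = receptor with positive control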
PRMT1 inh – PRMT1 methyltransferase inhibitors, primary screen, biochemical, fluorescence polarization | recombinant PRMT1, activity-based probe fluorescence polarization | inhibition, % at 2.79 µM | 370,000 tested, 1.3% active;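 active = inhibition above about 21% made by adding two undisclosed values, limit read from the data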
mABHD4 FP – ABHD4 inhibitors, primary screen, biochemical, fluorescence polarization, mouse | purified mABHD4, FP-Rh probe fluorescence polarization | inhibition, % at 8.92 µM | 370,000 tested, 0.54% active | AID 720543, 2013;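 active = inhibition exceeding the mean over every tested compound plus 3 SD, cut at about 30% in these data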;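 also: 0% = plate median of compound wells and 100% = S159A mutant with DMSO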
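Material: mouse ABHD4 enzyme, wild type; Benchmarks: S159A mutant high control, sample median low control; Buffer or medium: HEPES pH 7.0, NaCl, Pluronic buffer; Signal: fluorescence polarization; Read-out: percent inhibition of probe binding, normalized to plate controls; Timing: pre-incubation 45 min, probe exposure 60 min, at 25 °C; Dosing: 8.92 µM, single dose.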
HTRA1 inhibitor – HTRA1 serine protease inhibitors, primary screen, biochemical, fluorescence polarization, HTS | Q92743 | recombinant HTRA1, FP-rhodamine activity-based probe | inhibition, % at 5.96 µM | 340,000 tested, 0.5% active; in the data active = inhibition above about 36%;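 also: 0% = enzyme with DMSO and 100% = wells lacking enzyme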
SIAE primary – human SIAE inhibitors, primary screen, biochemical, fluorescence polarization, FP-Rh probe, 1536-well HTS; 370,000 tested, 0.69% active; Sialate O-acetylesterase (Homo sapiens), Q9HAT2; AID 1053197, 2014; SIAE FP-Rh probe binding; inhibition, % at 9.66 µM;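 active = inhibition above a cutoff: mean of compounds within the control limits plus 3 SD of those, cut at about 17% in these data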;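 also: 0% = plate median of compound wells and 100% = probe without SIAE protein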
Target sequence (Q9HAT2 whole entry, looked up): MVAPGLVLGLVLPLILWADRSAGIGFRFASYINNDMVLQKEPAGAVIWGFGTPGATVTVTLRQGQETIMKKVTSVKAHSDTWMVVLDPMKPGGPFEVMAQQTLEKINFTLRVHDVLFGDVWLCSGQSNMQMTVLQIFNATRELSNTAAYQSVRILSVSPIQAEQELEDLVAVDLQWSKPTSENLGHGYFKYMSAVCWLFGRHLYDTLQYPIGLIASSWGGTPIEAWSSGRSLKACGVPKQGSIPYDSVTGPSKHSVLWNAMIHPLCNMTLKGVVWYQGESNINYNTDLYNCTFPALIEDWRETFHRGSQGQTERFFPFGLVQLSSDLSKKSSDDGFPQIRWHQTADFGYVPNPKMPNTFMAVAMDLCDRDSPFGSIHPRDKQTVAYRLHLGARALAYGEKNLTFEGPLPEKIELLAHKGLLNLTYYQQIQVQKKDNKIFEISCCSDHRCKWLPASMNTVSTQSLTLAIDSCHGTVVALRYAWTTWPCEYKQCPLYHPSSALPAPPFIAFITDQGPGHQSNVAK
PRMT1 confirm – PRMT1 methyltransferase inhibitors, confirmation, biochemical, fluorescence polarization, triplicate. shares compounds with PRMT1 inh. recombinant His-PRMT1, activity-based probe fluorescence polarization. inhibition, % at 2.79 µM. 3,300 tested, 42% active. AID 687036, 2013;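 active = mean inhibition across replicates above the hit cutoff derived for the earlier primary screen, cut at about 22% in these data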
The depositor's hits bear a star; / = no result shown. Hits are enriched below; roughly 2.6% of the tested compounds scored in any of these assays.

SMILES	TCR-CD3 inh	PRMT1 inh	mABHD4 FP	HTRA1 inhibitor	SIAE primary	PRMT1 confirm
Cn1cnnc1SCC(=O)Nc1ccc(Cl)cn1	-5.6	2.2	2.1	2.0	-0.8	/
Cc1ncoc1C(=O)Nc1ncc([N+](=O)[O-])s1	12.9	39.1*	3.7	0.8	-16.0	1.8
COC(=O)[C@]1(Cc2ccccc2)N[C@H](CN(C)C(=O)COc2ccccc2)[C@@H]2C(=O)N(Cc3ccccc3)C(=O)[C@@H]21	-3.9	-2.1	-5.1	-4.7	8.4	/
Nc1c(C(=O)Nc2ccccc2)sc2nc(N3CCOCC3)c3c(c12)CCCC3	-2.0	34.5*	10.0	-7.9	-0.9	20.2
CCc1cc2c(=O)n(Cc3ccco3)c(SCC(=O)NC3CCS(=O)(=O)C3)nc2s1 (stereo unspecified)	5.4	1.7	1.6	-1.0	0.7	/
O=C(CSC(=O)c1ccccc1)Nc1ccccc1F	1.4	29.4*	4.0	-1.1	7.8	25.9*
CC(C)C[C@@H]1COc2cc(NCCCN3CCOCC3)ccc2S(=O)(=O)N1	-6.4	2.5	-3.6	/	5.6	/
CCOc1ccc(N2CSC3=C(C#N)C(c4ccco4)CC(=O)N3C2)cc1 (stereo unspecified)	14.7	70.9*	19.4	1.7	-1.9	70.4*
C=C(C)C(=O)Nc1cccnc1Oc1ccc(F)cc1F	-12.3	9.4	-0.6	0.3	-0.5	/
Cc1nc2ccccc2c(=O)n1/N=C/c1ccc2ccccc2c1O	/	/	/	4.5	/	/
Cc1ccc(-n2ncc3c(=O)n(CC(=O)N4CCN(C(=O)c5ccco5)CC4)cnc32)cc1	2.1	-0.4	0.8	-3.0	-5.0	/
CCCC[C@H]1C2CC(OC(=O)NCCCC(=O)OCC)C(C2)[C@H]2CCCCN21 (stereo partly specified)	/	5.8	-4.1	/	-0.3	/
O=C(NCC1CCCO1)c1cc(-c2ccco2)nc2ccccc12 (stereo unspecified)	3.2	72.6*	-4.4	5.3	1.5	6.1
COc1ccc(C(=O)Nc2ccc(S(=O)(=O)N3CCCCC3)cc2)cc1OC	8.9	-1.3	-6.9	-13.7	-14.1	/
O=C(Cc1ccc(Br)cc1)NNC(=O)c1cccs1	3.2	-2.0	2.0	-2.9	7.2	/
CCC(CC)c1nnc(NC(=O)COc2ccc3c(c2)OCO3)s1	-4.2	42.4*	-6.6	-0.3	3.6	-0.7
COc1ccc(Br)cc1C1CC(=O)N2CN(Cc3ccccc3)CSC2=C1C#N (stereo unspecified)	5.8	25.0*	-1.0	-18.4	-1.6	20.1
CC(C)Cn1c(-c2csc(C(C)C)c2)n[nH]c1=S	2.4	4.9	-7.9	/	4.8	/
O=C(NCCNC(=O)c1ccccc1O)c1ccccc1O	14.4	-2.0	1.5	4.0	3.4	/
N#CC1=C2SCN(c3ccccc3)CN2C(=O)CC1c1c(Cl)cccc1Cl (stereo unspecified)	4.9	52.2*	6.9	-7.4	-1.2	55.0*
O=[N+]([O-])c1cc(C(F)(F)F)ccc1NCCc1c[nH]c2ccccc12	5.4	1.6	-8.2	3.0	-0.3	/
O=C(Nc1ccc(F)cc1)NC1CCN(Cc2nnnn2Cc2ccco2)CC1	-6.3	28.7*	-7.9	4.5	-0.6	10.7
O=C(CCN1CCc2ccccc2CC1)c1ccc2c(c1)OCCO2	11.1	40.3*	2.1	0.1	1.9	29.2*
C[C@H](O)[C@@H]1CN2CCc3ccc(-c4ccc5c(c4)OCO5)cc3[C@@H]2C[C@@H]1N(C)Cc1cc(Cl)cc(Cl)c1	8.7	0.0	-7.5	/	-6.7	/
COc1cc(CNc2ccc3[nH]c(=O)[nH]c3c2)cc(Br)c1OCC(=O)NC(C)(C)C	-7.5	25.4*	13.7	13.6	1.9	11.8
SMILES	TCR-CD3 inh	PRMT1 inh	mABHD4 FP	HTRA1 inhibitor	SIAE primary	PRMT1 confirm
COc1ccc(NC(=O)CS(=O)c2cccc(Cl)c2)cc1 (stereo unspecified)	0.1	-0.8	-0.8	3.7	-4.7	/
O=C1NC(=O)C(c2cccs2)(c2cccs2)N1	0.2	-0.8	6.5	-2.0	-0.9	/
O=C1NC(=S)SC1=C1CCCCCC1	4.8	32.2*	-3.7	-4.5	3.3	-0.3
N#CC1=C(N)C(C#N)(C#N)[C@H](c2c(F)cccc2F)[C@H]2CC3(CC=C12)OCCO3	2.2	25.6*	4.5	-3.8	0.0	14.1
CN1CCC(=C2c3ccccc3C(O)c3ccccc32)CC1 (stereo unspecified)	-2.7	-0.7	7.7	1.0	2.5	/
O=C(CCS(=O)(=O)c1ccc(Cl)cc1)N1CCCc2ccccc21	-4.2	-2.2	-2.5	7.1	-4.0	/
CCc1cc2c(=O)n(Cc3ccco3)c(SCc3c(C)noc3C)nc2s1	-5.7	52.7*	-5.1	-36.9	6.6	7.5
Cc1[nH]c(=S)c(C#N)c2c1CCCC2	1.4	39.8*	0.3	-9.1	5.5	18.7
CC(C)(C)c1ccc(Oc2ccc(NC(=O)c3ccco3)cn2)cc1	1.9	29.2*	-15.6	-38.8	-12.0	2.9
CCCN1CNC(=S)N(CC2CCCO2)C1 (stereo unspecified)	-3.5	66.5*	4.0	3.3	1.4	-4.2
Nc1c(C(=O)N2CCOCC2)sc2nc(N3CCOCC3)c3c(c12)CCCC3	-10.9	33.8*	7.7	0.9	-0.7	11.6
Cc1nn(-c2ccccc2)c(N2CCCC2)c1/C=N/NC(=O)c1ccccc1O	4.6	0.1	14.7	8.1	4.1	/
NS(=O)(=O)c1ccc(CCNC(=O)c2cc(-c3ccco3)nc3ccccc23)cc1	-3.7	51.3*	-8.2	3.7	-8.6	6.5
COc1ccc(C(=O)NC(=O)CSc2nc3nc(C)cc(C)n3n2)cc1	4.1	27.2*	3.9	3.9	3.1	2.1
COC(=O)[C@]12C[C@H](CC(=O)NCc3ccc(C)o3)C(=O)N(Cc3ccc(Cl)cc3Cl)C1=C[C@H](COCc1ccccc1)O[C@@H]2C	/	2.3	-10.2	/	-2.4	/
Cc1nc2ccccc2c(=O)n1/N=C/c1ccccc1OC(F)F	2.9	-3.0	-0.7	-0.6	-3.6	/
Cc1cccc(NC(=S)NC2CC3CCCC(C2)N3Cc2ccco2)c1 (stereo unspecified)	3.2	-1.5	-1.2	3.1	11.0	/
CC[C@@]12C(=O)N(c3cccc(F)c3)C(=O)N1[C@H](c1ccc(Br)cc1)[C@@H]1C(=O)N(C(C)(C)C)C(=O)[C@@H]12	-0.5	-1.3	-2.2	-66.2	3.0	/
O=C(NC1CCc2ccccc21)c1cc(COc2cncc(Cl)c2)on1 (stereo unspecified)	-2.7	-1.7	-6.7	-11.8	4.5	/
C[C@H]1CCCCO[C@H](CN(C)C(=O)Nc2ccc(F)cc2)[C@@H](C)CN([C@@H](C)CO)C(=O)c2cc(NC(=O)Nc3ccc4c(c3)OCO4)ccc2O1	0.1	5.9	-0.9	-5.1	10.8	/
Fc1ccc(F)c(C2=NNC(=NCC3CCCO3)SC2)c1 (stereo unspecified)	6.2	37.6*	-6.4	34.8	-5.1	9.7
CC1(C(=O)Nc2cnc3ccccc3c2)CCN1Cc1ccc(-c2ccccc2)o1 (stereo unspecified)	-8.9	33.6*	5.2	/	8.8	11.2
CC(C)N1CCc2c(sc(NC(=O)C(F)(F)F)c2-c2nc3ccccc3s2)C1	/	31.2*	5.2	/	4.6	2.6
